From ChEMBL document CHEMBL1136985, “New pyridinone derivatives as potent HIV-1 nonnucleoside reverse transcriptase inhibitors” (J Med Chem, 2009)

Key:
[1] = system: Human immunodeficiency virus 1; assay: Antiviral activity against wild type HIV1 NL4-3 in human HeLaP4 cells assessed as beta-galactosidase activity after 48 hrs; format: functional, organism-based
Procedure, shortened: (§1)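 Cells plated at 5000/well, incubated 48 h, then medium replaced with compound (0.00128 to 4 µM). Infection 4 h later with cell-free NL4-3 virus equivalent to 100 ng p24. At 48 h postinfection cells lysed in PBS with 0.1% NP-40 and 5 mM MgCl2. β-Galactosidase read with chlorophenol red β-D-galactopyranoside. EC50 taken from dose-response curves.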

[2] = Selectivity index, ratio of CC50 for human HeLaP4 cells to EC50 for HIV1 NL4-3; format: toxicity, cell-based; details: read-out: Ratio CC50/EC50
Procedure, shortened: (§2)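 Viability by WST-1 absorbance at 570 nm relative to drug-free control. Divided by EC50 from the 48 h β-galactosidase infection assay with NL4-3 in the same cell type.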

[3] = Selectivity index, ratio of CC50 for human TZM-b1 cells to EC50 for HIV1 NL4-3; format: toxicity, cell-based; details: read-out: Ratio CC50/EC50; procedure, shortened: as §2
[4] = system: Human immunodeficiency virus 1; assay: Antiviral activity against wild type HIV1 NL4-3 in human TZM-b1 cells assessed as beta-galactosidase activity after 48 hrs; format: functional, organism-based; details: Human immunodeficiency virus 1, NL4-3, TZM-b1, 48 h; procedure, shortened: as §1
[5] = system: Human immunodeficiency virus 1; assay: Antiviral activity against HIV1 NL4-3 with K103N mutant in human TZM-b1 cells assessed as beta-galactosidase activity after 48 hrs by single round replication assay; format: functional, organism-based; details: Human immunodeficiency virus 1, NL4-3, TZM-b1, 48 h
Procedure, shortened: (§3)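 TZM-bl cells (DMEM, 5% heat-inactivated FBS) plated at 5000 cells/well and grown 48 h. Medium replaced with compound at 0.00128–4 µM. After 4 h, cells infected with NL4-3-derived RT-mutant virus equal to 100 ng p24. Virus stocks came from HEK293 cells transfected with sequence-verified mutant clones. At 48 h, cells lysed in PBS/0.1% NP-40/5 mM MgCl2 and β-galactosidase read with CPRG. EC50 taken from dose-response curves.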

[6] = system: Human immunodeficiency virus 1; assay: Antiviral activity against HIV1 NL4-3 with K103N/L100I double mutant in human TZM-b1 cells assessed as beta-galactosidase activity after 48 hrs by single round replication assay; format: functional, organism-based; details: Human immunodeficiency virus 1, NL4-3, TZM-b1, 48 h; procedure, shortened: as §3
[7] = system: Human immunodeficiency virus 1; assay: Antiviral activity against HIV1 NL4-3 with Y181C mutant in human TZM-b1 cells assessed as beta-galactosidase activity after 48 hrs by single round replication assay; format: functional, organism-based; details: Human immunodeficiency virus 1, NL4-3, TZM-b1, 48 h; procedure, shortened: as §3
[8] = system: Human immunodeficiency virus 1; assay: Antiviral activity against HIV1 NL4-3 with K103N/Y181C double mutant in human TZM-b1 cells assessed as beta-galactosidase activity after 48 hrs by single round replication assay; details: Human immunodeficiency virus 1, NL4-3, TZM-b1, 48 h
[9] = system: Human immunodeficiency virus 1; assay: Antiviral activity against HIV1 NL4-3 with K103N/V108I double mutant in human TZM-b1 cells assessed as beta-galactosidase activity after 48 hrs by single round replication assay; details: Human immunodeficiency virus 1, NL4-3, TZM-b1, 48 h
[10] = system: Human immunodeficiency virus 1; assay: Antiviral activity against HIV1 NL4-3 with V108I mutant in human TZM-b1 cells assessed as beta-galactosidase activity after 48 hrs by single round replication assay; format: functional, organism-based; details: Human immunodeficiency virus 1, NL4-3, TZM-b1, 48 h; procedure, shortened: as §3
[11] = system: Human immunodeficiency virus 1; assay: Antiviral activity against HIV1 NL4-3 in human TZM-b1 cells assessed as beta-galactosidase activity after 48 hrs by single round replication assay; details: Human immunodeficiency virus 1, NL4-3, TZM-b1, 48 h
[12] = system: Human immunodeficiency virus 1; assay: Antiviral activity against HIV1 NL4-3 with L100I/V108I double mutant in human TZM-b1 cells assessed as beta-galactosidase activity after 48 hrs by single round replication assay; format: functional, organism-based; details: Human immunodeficiency virus 1, NL4-3, TZM-b1, 48 h; procedure, shortened: as §3
[13] = system: Human immunodeficiency virus 1; assay: Antiviral activity against HIV1 NL4-3 with L100I mutant in human TZM-b1 cells assessed as beta-galactosidase activity after 48 hrs by single round replication assay; format: functional, organism-based; details: Human immunodeficiency virus 1, NL4-3, TZM-b1, 48 h; procedure, shortened: as §3
[14] = system: Human immunodeficiency virus 1; assay: Antiviral activity against HIV1 NL4-3 with L100I mutant in human MT4 cells assessed as inhibition of virus-induced cytopathicity after 5 days by multiple round replication assay; format: functional, organism-based; details: Human immunodeficiency virus 1, NL4-3, MT4, 120 h
Procedure, shortened: (§4)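 MT-4 human T-cells, cultured in RPMI 1640 with 10% heat-inactivated FBS at 37 °C, 5% CO2, infected with HIV-1 NL4-3-derived mutant strains, then exposed to a range of compound concentrations. After 5 days, viability of infected and mock-infected cells read by WST-1 tetrazolium cleavage.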

[15] = system: Human immunodeficiency virus 1; assay: Antiviral activity against HIV1 NL4-3 with Y181C mutant in human MT4 cells assessed as inhibition of virus-induced cytopathicity after 5 days by multiple round replication assay; format: functional, organism-based; details: Human immunodeficiency virus 1, NL4-3, MT4, 120 h; procedure, shortened: as §4
[16] = system: Human immunodeficiency virus 1; assay: Antiviral activity against HIV1 NL4-3 with double K103N/L100I mutant in human MT4 cells assessed as inhibition of virus-induced cytopathicity after 5 days by multiple round replication assay; format: functional, organism-based; details: Human immunodeficiency virus 1, NL4-3, MT4, 120 h; procedure, shortened: as §4
[17] = system: Human immunodeficiency virus 1; assay: Antiviral activity against wild type HIV1 NL4-3 in human MT4 cells assessed as inhibition of virus-induced cytopathicity after 5 days by multiple round replication assay; format: functional, organism-based; details: Human immunodeficiency virus 1, NL4-3, MT4, 120 h
Procedure, shortened: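 MT-4 T cells in RPMI 1640 with 10% FBS were infected with NL4-3 (wild type or RT mutants) and exposed to a range of compound concentrations. After 5 days, viability of infected and mock-infected cells was read by WST-1 cleavage, giving EC50 against viral cytopathicity and CC50 together.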

[18] = system: Human immunodeficiency virus 1; assay: Antiviral activity against HIV1 NL4-3 with K103N mutant in human MT4 cells assessed as inhibition of virus-induced cytopathicity after 5 days by multiple round replication assay; format: functional, organism-based; details: Human immunodeficiency virus 1, NL4-3, MT4, 120 h; procedure, shortened: as §4
[19] = target: Human immunodeficiency virus type 1 reverse transcriptase (Human immunodeficiency virus 1) (UniProt Q72547); assay: Inhibition of recombinant HIV1 reverse transcriptase assessed as residual activity at 10 uM by […] incorporation assay relative to control
Procedure, shortened: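 Recombinant HIV-1 RT, compound at 10 µM final (from DMSO). Incubated 10 min at 37 °C, then collected on DEAE filters and washed. Counted by phosphorimager; activity expressed relative to uninhibited RT.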

[20] = system: Human immunodeficiency virus 1; assay: Antiviral activity against HIV1 NL4-3 with Y181C mutant in human HeLaP4 cells assessed as beta-galactosidase activity after 48 hrs by single round replication assay; format: functional, organism-based; details: Human immunodeficiency virus 1, NL4-3, HeLaP4, 48 h
[21] = Human immunodeficiency virus 1, NL4-3, HeLaP4, 48 h

EC50 [1, 21] [µM]	Compound	selectivity ratio [3]	EC50 [4] [µM]	EC50 [5] [µM]	EC50 [6] [µM]	EC50 [9] [µM]	EC50 [11] [µM]	EC50 [12] [µM]	EC50 [13] [µM]	also measured
0.013	CCOC(=O)c1c(OC2CCCC(C)C2C)c(CC)c(C)[nH]c1=O (centres undefined)									selectivity ratio [2]: 2620
	CCc1c(C)[nH]c(=O)c(Br)c1O[C@@H]1C[C@H](C)C[C@H](C)C1	> 28000	< 0.001	0.009	0.068	0.78	6.3	0.038		EC50 [7]: 0.138 µM; EC50 [8]: 0.523 µM; EC50 [10]: 0.001 µM
	CCc1c(C)[nH]c(=O)c([N+](=O)[O-])c1O[C@@H]1C[C@H](C)C[C@H](C)C1	> 37000	< 0.001	0.177	> 10	> 10	> 10	8.3	0.009	EC50 [7]: 0.279 µM; EC50 [10]: 0.002 µM
	CCc1c(C)[nH]c(=O)c(CC)c1O[C@@H]1C[C@H](C)C[C@H](C)C1	> 67000	< 0.001	0.005	0.081	0.107	5.4	0.115	0.006	EC50 [7]: 0.015 µM; EC50 [14]: 0.027 µM; EC50 [15]: 0.049 µM; EC50 [8]: 0.359 µM; EC50 [16]: 0.145 µM; EC50 [17]: 0.002 µM; EC50 [18]: 0.026 µM
	CCc1c(C)[nH]c(=O)c(C)c1O[C@@H]1C[C@H](C)C[C@H](C)C1	40000	0.002	0.142	1.4	5.1	> 10	0.833	0.203	EC50 [7]: 0.893 µM; EC50 [8]: 1.2 µM; EC50 [10]: 0.121 µM
	Cc1ccnc2c1NC(=O)c1cccnc1N2C1CC1 [NEVIRAPINE]		0.039	3.3	> 10	> 10	> 10	> 10	0.252	EC50 [7]: > 10 µM; EC50 [10]: 0.792 µM
0.52	CCOC(=O)c1c(OC2CCCC(C)C2)c(CC)c(C)[nH]c1=O (centres undefined)									selectivity ratio [2]: 192
> 4	CCOC(=O)c1c(OC2CCC(CC)CC2)c(CC)c(C)[nH]c1=O (centres undefined)									selectivity ratio [2]: < 14
	CCOC(=O)c1c(OC2CCCCCC2)c(CC)c(C)[nH]c1=O	205	0.39							Activity [19]: 34.6%
0.955	CCOC(=O)c1c(OC2C(C)CCCC2C)c(CC)c(C)[nH]c1=O (centres undefined)									selectivity ratio [2]: 78
0.258	CCOC(=O)c1c(OC2CC(C)(C)CC(C)(C)C2)c(CC)c(C)[nH]c1=O									selectivity ratio [2]: 112
0.085	CCOC(=O)c1c(OC2CC(C)CC(C)C2)c(CC)c(C)[nH]c1=O (stereo in doubt; 10B)									
1.2	CCc1c(C)[nH]c(=O)c(N)c1O[C@@H]1C[C@H](C)C[C@H](C)C1									selectivity ratio [2]: 83
	CCOC(=O)c1c(OC2CC(C)CC(C)C2)c(CC)c(C)[nH]c1=O (stereo in doubt; 10)									EC50 ([1]; helap4): 0.043 µM
	CCOC(=O)c1c(S[C@@H]2C[C@H](C)C[C@H](C)C2)c(CC)c(C)[nH]c1=O	862	0.116							
	CCc1c(OC2CC(C)CC(C)C2)cc(=O)[nH]c1C (centres undefined)	200	0.275							
	CCc1c(C)[nH]c(=O)c(CN=[N+]=[N-])c1O[C@@H]1C[C@H](C)C[C@H](C)C1	> 54000	< 0.001	0.074	0.828	4.4	> 10	0.107	0.034	EC50 [7]: 0.206 µM; EC50 [8]: 0.689 µM; EC50 [10]: 0.011 µM
> 3	CCOC(=O)c1c(OC2CCCCC2Cl)c(CC)c(C)[nH]c1=O (centres undefined)									selectivity ratio [2]: < 33
	CCc1c(C)[nH]c(=O)c(C(C)(C)O)c1O[C@@H]1C[C@H](C)C[C@H](C)C1	> 100000	< 0.001							
	CCOC(=O)c1c(OC2CCCCC2)c(CC)c(C)[nH]c1=O	> 435	0.23							Activity [19]: 44.7%
	CCOC(=O)c1c(OC2CCCC2)c(CC)c(C)[nH]c1=O	> 135	0.74							Activity [19]: 58.6%
	O=C1Nc2ccc(Cl)cc2[C@@](C#CC2CC2)(C(F)(F)F)O1 [EFAVIRENZ]		< 0.001	0.031	3.7	0.034	0.235	0.014	0.017	EC50 [14]: 0.167 µM; EC50 [15]: 0.004 µM; EC50 [8]: 0.525 µM; EC50 [16]: > 10 µM; EC50 [18]: 0.32 µM
0.236	CCOC(=O)c1c(O[C@H]2C[C@H](C)C[C@H](C)C2)c(CC)c(C)[nH]c1=O									
	CCc1c(C)[nH]c(=O)c(C(C)C)c1O[C@@H]1C[C@H](C)C[C@H](C)C1	> 82000	< 0.001	0.002	0.044	0.105	1.1	0.01	0.002	EC50 [7]: 0.006 µM; EC50 [14]: 0.006 µM; EC50 [15]: 0.019 µM; EC50 [8]: 0.642 µM; EC50 [16]: 0.084 µM; EC50 [17]: 0.002 µM; EC50 [18]: 0.007 µM
	CCc1c(C)[nH]c(=O)c(CO)c1O[C@@H]1C[C@H](C)C[C@H](C)C1	> 826	0.121							
	CCOC(=O)c1c(OC2CCCCCCC2)c(CC)c(C)[nH]c1=O	83	0.7							Activity [19]: 24%
	CCc1c(C)[nH]c(=O)c(N(C)C)c1O[C@@H]1C[C@H](C)C[C@H](C)C1	> 66000	< 0.001	0.014	2.9	> 10	> 10	1.6	0.028	EC50 [7]: 0.177 µM; EC50 [8]: 0.245 µM; EC50 [10]: 0.006 µM
> 10	CCc1c(C)[nH]c(=O)c(C(=O)O)c1OC1CCCCC1									

Compound	EC50 [1, 21] [µM]	selectivity ratio [3]	EC50 [4] [µM]	EC50 [5] [µM]	EC50 [6] [µM]	EC50 [9] [µM]	EC50 [11] [µM]	EC50 [12] [µM]	EC50 [13] [µM]	also measured
CCOC(=O)c1c(O[C@@H]2C[C@H](C)C[C@H](C)C2)c(CC)c(C)[nH]c1=O	0.036			> 10			> 10		2.2	EC50 [20]: 2 µM; selectivity ratio [2]: 1780; EC50 [10]: 5.9 µM
